# Assay results gathered from unrelated publications.
# Lines come from different studies, so protocols differ.
# Effect on: cell growth or viability
Compound,cell line,method,concentration,time,quantity,result
COC(=O)c1[nH]c(C(=O)OC)c(-c2c[nH]c3ccc(Cl)cc23)c1-c1c[nH]c2ccc(Cl)cc12,RAW264.7,resazurin,,72 h,CC50,> 10 µM
O=C1CCN(C(=O)Nc2ccc(F)c(Cl)c2)CN1Cc1ccc(F)cc1F,AML12HBV10,MTT,,48 h,CC50,> 50 µM
Cn1cnc2c1c(=O)n(CC(=O)Nc1c(Cl)cccc1Cl)c(=O)n2C,Vero,MTT,250 µg/mL,,viability,70.7%
O=S(=O)(NNc1nnc(Cl)c2ccccc12)c1ccc(F)cc1,Vero,MTT,500 µg/mL,,viability,4.75%
COc1ccc2c(Cc3ccccc3F)c3[n+](cc2c1OC)CCc1cc2c(cc1-3)OCO2,L929,CCK-8,,24 h,IC50,19.9 µM
CCNc1nc(Nc2ccc(F)c(Cl)c2)c2ccccc2n1,Vero,MTT,125 µg/mL,,viability,52.9%
C=C1[C@@H]2[C@H]3OC(=O)C(=C)[C@@H]3CCC(=C)[C@@H]2C[C@@H]1OC(C)=O,CHO-K1,MTT,,72 h,CC50,6.9 µM
CC(C)=CCc1c(O)c(CC=C(C)C)c2occ(-c3ccc(O)cc3)c(=O)c2c1O,RAW264.7,MTT,100 µg/mL,24 h,viability,91.4%
COc1ccc(S(=O)(=O)ON=C2C=C(C)C(=O)C(C)=C2)cc1,MDA-MB-436,,,,CC50,2.85 µM
